ABHD4 inh: inhibitors of mouse ABHD4; inhibition, % at 8.92 µM; purified mABHD4, FP-Rh probe fluorescence polarization; 0.54% of 370,000 active;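 active = inhibition exceeding the mean over every tested compound plus 3 SD, cut at about 30% in these data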;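 also: 0% = plate median of compound wells and 100% = S159A mutant with DMSO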
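assay system = mABHD4 protein | compound dosing = single nominal dose of 8.92 µM, 0.89% DMSO final | read-out basis = percent inhibition of probe binding, normalized to plate controls | schedule = Enzyme–compound pre-incubation 45 min, then probe 60 min, both 25 °C | detection = fluorescence polarization, excitation 525 nm, emission 598 nm, BODIPY TMR filters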
SIAE inh: inhibitors of human sialic acid acetylesterase SIAE; 0.69% of 370,000 active; SIAE FP-Rh probe binding, fluorescence polarization; Q9HAT2; inhibition, % at 9.66 µM;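 active = inhibition above a cutoff: mean of compounds within the control limits plus 3 SD of those, cut at about 17% in these data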;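 also: 0% = plate median of compound wells and 100% = probe without SIAE protein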
Target sequence (Q9HAT2 whole entry, looked up): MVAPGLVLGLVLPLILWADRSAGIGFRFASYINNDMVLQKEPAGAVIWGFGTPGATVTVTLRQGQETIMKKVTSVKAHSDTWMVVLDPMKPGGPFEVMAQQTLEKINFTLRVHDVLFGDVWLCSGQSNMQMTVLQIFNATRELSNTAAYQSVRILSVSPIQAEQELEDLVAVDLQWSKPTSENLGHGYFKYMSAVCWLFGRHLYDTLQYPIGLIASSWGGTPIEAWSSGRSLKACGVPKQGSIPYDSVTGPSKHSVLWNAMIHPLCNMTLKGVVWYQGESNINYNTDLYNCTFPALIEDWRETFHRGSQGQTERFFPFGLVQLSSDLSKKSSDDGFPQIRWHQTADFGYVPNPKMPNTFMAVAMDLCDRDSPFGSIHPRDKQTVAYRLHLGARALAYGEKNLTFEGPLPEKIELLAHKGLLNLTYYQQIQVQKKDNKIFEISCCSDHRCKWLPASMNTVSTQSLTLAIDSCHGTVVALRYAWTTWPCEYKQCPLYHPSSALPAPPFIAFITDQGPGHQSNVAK
HTRA1 inhibitor: HTRA1 (human) protease inhibition; recombinant HTRA1, FP-rhodamine activity-based probe, fluorescence polarization; 0.5% of 340,000 active; inhibition, % at 5.96 µM; AID 504803; in the data active = inhibition above about 36%;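 also: 0% = enzyme with DMSO and 100% = wells lacking enzyme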
rCAG RNA binder: binds r(CAG) RNA repeats. r(CAG) RNA repeat, TO-PRO-1 dye displacement fluorescence. inhibition, % at 3 µM. 1.3% of 370,000 active;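 active = inhibition above the plate cutoff, the mean of all test compounds on that plate plus 3 SD, cut at about 35% in these data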;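 also: 0% = DMSO alone and 100% = 100 µM mitoxantrone as full dye displacement; higher means more dye released from RNA so lower well fluorescence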
PRMT1 inh: inhibitors of human PRMT1 | recombinant PRMT1, activity-based probe fluorescence polarization | inhibition, % at 2.79 µM | 1.3% of 370,000 active | AID 652257;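 active = inhibition above about 21% made by adding two undisclosed values, limit read from the data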
rCAG binder conf: r(CAG) RNA repeat binding, confirmation; shares compounds with rCAG RNA binder; TO-PRO-1 dye displacement fluorescence; inhibition, % at 3 µM; 70% of 4,300 active;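 active = inhibition above a per-plate cutoff, the mean inhibition of sample wells plus 3 SD, cut at about 35% in these data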;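 also: loss of TO-PRO-1 fluorescence as compound displaces dye from 1x1 AA loop RNA; 0% = DMSO only wells and 100% = 100 µM mitoxantrone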
DNA CAG counter: disrupts DNA CAG TO-PRO-1 complex, flagging rCAG hits; shares compounds with rCAG RNA binder; AID 652068; d(CAG) DNA oligo TO-PRO-1 dye displacement, fluorescence; inhibition, % at 3 µM; 94% of 4,300 active;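 active = inhibition above its plate's cutoff, the mean test-well inhibition plus 3 SD, cut at about 4.8% in these data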;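 also: 0% = DNA dye mix with DMSO and 100% = 100 µM mitoxantrone; hits displace the dye from DNA and so lower well fluorescence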
DNA CAG DR: counter-screen for rCAG binders: inhibitors of DNA CAG TO-PRO-1 complex; shares compounds with rCAG RNA binder; DNA CAG/GTC duplex TO-PRO-1 dye displacement fluorescence; IC50, µM; 20% of 250 active; in the data active = IC50 below about 10 µM
Starred values were filed as active, the others as inactive; i = inactive; . = no result given. Compounds with a hit are over-represented: about 3.3% of the library has one in this group of screens.

SMILES	ABHD4 inh	SIAE inh	HTRA1 inhibitor	rCAG RNA binder	PRMT1 inh	rCAG binder conf	DNA CAG counter	others
Cc1ccc(C(=O)Nc2nc(-c3ccccn3)cs2)o1	6	3	34	8	-2	.	.
CCCCNC(=O)C[C@H]1C[C@@]2(C(=O)OC)C(=C[C@H](C(C)(C)C)O[C@@H]2C)N(Cc2ccco2)C1=O	2	-2	.	2	5	.	.
Cc1ccc(CCNC(=O)C2CCN(S(=O)(=O)c3ccc4nc5c(c(C(=O)O)c4c3)CCCC5)CC2)cc1	12	-1	-10	50*	8	32	9.0*
O=C(Nc1nnc(-c2ccco2)s1)C1CCCCC1	6	-2	0	0	-2	.	.
COc1ccc(Cc2nnc(SCC(=O)Nc3ccccc3)[nH]c2=O)cc1	3	9	-6	13	5	.	.
COc1ccccc1NS(=O)(=O)c1ccc(NC(=O)c2[nH]nc(OC)c2[N+](=O)[O-])cc1	9	14	-3	47*	-2	26	7.2*
CCN(CC)C(=O)CC[C@@H]1CC[C@]2(CCCN(C(=O)c3ccco3)C2)O1	0	11	.	2	2	.	.
COc1ccc(/C=C2\C(=O)ON=C2c2cccc([N+](=O)[O-])c2)cc1	20	-1	.	41*	11	20	6.0*
COc1ccc(Cc2nnc(NC(=O)Nc3cccc(OC)c3)s2)cc1	-3	-13	-12	42*	-2	40*	17*
CCOC(=O)c1c(-c2ccccc2)csc1N1C(=O)Nc2ccccc2N1O	1	4	1	50*	-2	38*	8.8*
O=C1/C(=C/c2cccc(F)c2)SC(=S)N1NS(=O)(=O)c1ccccc1	-2	1	-14	62*	19	65*	17*
Cc1noc(NS(=O)(=O)c2ccc(NC(=O)c3cccc(S(=O)(=O)N(C)c4ccccc4)c3)cc2)c1C	4	-8	-13	73*	2	81*	37*
Cc1nc2c(C)cccc2cc1C(=O)N/N=C/c1ccc(C(=O)O)cc1	-6	-4	.	4	-3	.	.
CC1CCc2c(sc(Nc3nc4c(F)cccc4s3)c2C(N)=O)C1 (stereo unspecified)	-3	6	-9	42*	23*	26	14*
NS(=O)(=O)c1cc(C(=O)NC2CCSc3ccccc32)ccc1Cl (stereo unspecified)	-36	-43	-178	80*	21	81*	49*
CCCCNC(=O)C[C@H]1C[C@@]2(C(=O)OC)C(=C[C@H](COCc3ccccc3)O[C@@H]2C)N(CCC2=CCCCC2)C1=O	4	5	.	3	-1	.	.
CCCCCC(=O)N/N=C/c1ccc([N+](=O)[O-])o1	7	-3	8	3	3	.	.
Cc1ccc(CSc2nc3c(c(SCC(=O)O)n2)CCCC3)cc1	4	0	-10	36*	4	23	5.7*
Cc1ccc(C)c(/C=C(\C(=O)O)c2ccc(S(=O)(=O)N3CCCCC3)s2)c1	11	-2	-24	47*	3	45*	19*
Cc1ccc(C(=O)N2CCC(Oc3cccnc3)CC2)cc1	0	0	.	-1	5	.	.
C(=N\Nc1nc2ccccc2s1)/c1cccs1	20	4	13	9	2	.	.
Oc1sc(C=Nc2ccc(F)cc2)c2ccccc12	-2	-1	6	-8	0	.	.
COC(=O)c1cc2c(c3c4cc(F)ccc4n(S(=O)(=O)c4ccccc4)c13)C(=O)N(Cc1ccc(C(F)(F)F)cc1)C2	-10	-1	.	13	1	.	.
CCOC(=O)C1=C(C)N=c2s/c(=C/c3ccc(OCC(=O)O)cc3)c(=O)n2C1c1cc(OC)c(OC)c(OC)c1 (stereo unspecified)	-17	1	-4	42*	18	74*	37*
O=C(O)c1cccc(NS(=O)(=O)c2ccc(-c3ccc(S(=O)(=O)Nc4cccc(C(=O)O)c4)cc3)cc2)c1	10	-8	-12	43*	-2	17	1
SMILES	ABHD4 inh	SIAE inh	HTRA1 inhibitor	rCAG RNA binder	PRMT1 inh	rCAG binder conf	DNA CAG counter	others
COc1ccc2c(c1)CCCN2C(=O)C1CCCN(S(=O)(=O)c2c(C(C)C)cc(C(C)C)cc2C(C)C)C1 (stereo unspecified)	-2	10	.	6	0	.	.
O=C(O)c1cc(Cl)ccc1-c1ccc(/C=C/c2cc(C(F)(F)F)[nH]c(=O)n2)o1	-8	-5	2	-188	3	.	.
Clc1cccc(Cc2c(C3CCCCC3)nc3ccc(Br)cn23)c1	-54	-4	.	36*	1	23	3
c1cncc(-c2nc(-c3ccc4c(c3)OCCO4)cs2)c1	-6	-2	-13	2	1	.	.
O=C(CCCN1C(=O)/C(=C/c2cccs2)SC1=S)NNC(=O)c1ccncc1	6	-12	2	2	0	.	.
O=C(c1ccc(Br)cc1)N1CCN(c2ccccn2)CC1	-1	14	0	22	-2	.	.
CC(C)(C)NC(=O)C(c1ccccc1F)n1c(=O)c(-c2ccco2)nc2ccccc21 (stereo unspecified)	-20	-9	.	41*	15	11	7.8*
COc1cc(/C=C(/C#N)c2ccc(F)cc2)ccc1OCc1ccc(C(=O)O)o1	10	-12	-37	52*	3	46*	10*
CCOc1ccc(N=C2NN=C(c3cc(C)n(CC4CCCO4)c3C)CS2)cc1 (stereo unspecified)	8	4	23	11	-1	.	.
CSc1ccccc1OCc1cc(C(=O)NCCn2ccnc2C)no1	0	-2	1	1	-3	.	.
O=C(O)c1ccc(/C=N/NC(=O)c2cc(-c3ccc4c5c(cccc35)CC4)n[nH]2)cc1	-79	-114	-145	81*	6	80*	49*
O=C(NCc1ccccc1)C1c2ccccc2OCC(=O)N1Cc1ccco1 (stereo unspecified)	4	-1	.	3	-2	.	.
CC1(c2ccccc2)NC(=O)N(CC(=O)Nc2nc(-c3ccccn3)cs2)C1=O (stereo unspecified)	-24	2	1	11	6	.	.
O=C(NCCNC(=O)c1ccccn1)c1ccc(Cl)cc1	-1	2	3	-2	0	.	.
O=C(Nc1cccc(S(=O)(=O)Nc2ccccc2Cl)c1)c1ccc(N2CCCC2)c([N+](=O)[O-])c1	-50	-9	-49	61*	1	44*	21*
